High-throughput results deposited in PubChem by Johns Hopkins Ion Channel Center.
TRPC4 act – activators of mouse TRPC4 channel; Q9QUQ5; HEK293 TRPC4beta/mu-opioid, Fluo4 calcium fluorescence; stronger effect = higher value; B-score at 10 µM; 310,000 tested, 0.49% active;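 active means B-score above 5 SD of library B-scores, and initial fluorescence ratio not above library mean plus 5 SD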;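 further: positive B-score marks a calcium rise read as TRPC4 activation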
Target sequence (Q9QUQ5 whole entry, looked up): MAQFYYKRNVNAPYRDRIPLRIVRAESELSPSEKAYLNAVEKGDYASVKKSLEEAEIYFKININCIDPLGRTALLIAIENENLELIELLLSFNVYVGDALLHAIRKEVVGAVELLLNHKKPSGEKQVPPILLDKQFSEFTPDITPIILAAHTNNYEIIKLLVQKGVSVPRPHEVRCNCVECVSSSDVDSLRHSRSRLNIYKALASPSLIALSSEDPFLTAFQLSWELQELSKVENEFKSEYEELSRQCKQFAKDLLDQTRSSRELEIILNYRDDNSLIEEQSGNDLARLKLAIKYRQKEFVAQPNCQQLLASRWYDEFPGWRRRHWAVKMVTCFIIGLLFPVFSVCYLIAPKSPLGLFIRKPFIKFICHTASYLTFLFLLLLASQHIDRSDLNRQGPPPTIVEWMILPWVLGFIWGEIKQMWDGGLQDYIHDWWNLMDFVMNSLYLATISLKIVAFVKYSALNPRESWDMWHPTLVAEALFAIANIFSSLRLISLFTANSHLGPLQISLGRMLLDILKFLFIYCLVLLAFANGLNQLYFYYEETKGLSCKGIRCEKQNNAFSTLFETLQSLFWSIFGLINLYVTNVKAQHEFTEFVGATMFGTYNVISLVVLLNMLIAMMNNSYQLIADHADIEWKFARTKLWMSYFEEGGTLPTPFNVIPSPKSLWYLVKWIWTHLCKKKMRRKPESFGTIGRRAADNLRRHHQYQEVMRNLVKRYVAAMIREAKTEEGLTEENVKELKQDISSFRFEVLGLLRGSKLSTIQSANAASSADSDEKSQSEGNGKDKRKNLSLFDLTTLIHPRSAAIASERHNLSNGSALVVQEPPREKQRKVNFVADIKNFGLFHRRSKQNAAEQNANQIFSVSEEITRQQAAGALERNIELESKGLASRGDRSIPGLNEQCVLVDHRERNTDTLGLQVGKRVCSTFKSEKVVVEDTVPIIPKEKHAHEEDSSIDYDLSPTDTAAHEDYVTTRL
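Assay system: HEK293 cells stably co-expressing mouse TRPC4beta and mu-opioid receptor / Timing: Fluo4 dye loading 45 min at room temperature, 110 s recording / Signal: Fluo4 calcium-sensitive dye fluorescence, kinetic, 1 Hz baseline / Read-out: integrated baseline-normalised fluorescence ratio, converted to per-well B score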
TRPC4 inh – TRPC4 (mouse) channel inhibition | Q9QUQ5 | HEK293 TRPC4beta/mu-opioid, DAMGO-evoked Fluo4 calcium flux; stronger effect = lower value | B-score at 10 µM | 300,000 tested, 0.39% active | AID 2247;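 active means B-score over 3 SD under the library average, no early fluorescence shift, positive overall ratio signal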
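Assay system: Stable TRPC4beta/mu-opioid receptor HEK293 cells | Reagent: DAMGO in two steps, submaximal then maximal | Compound dosing: Single concentration per test compound | Signal: Fluo4 Ca2+ flux fluorescence | Evaluation: Per-well B score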
TRPC6 inhibitor – mouse TRPC6 channel inhibition; 310,000 tested, 1.1% active; HEK293-TRPC6, membrane potential dye, ACh-evoked depolarization; stronger effect = lower value; B-score at 10 µM; Q61143;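 active means B-score under library mean minus 3 SD, initial fluorescence not abnormally high, positive integrated signal ratio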;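 further: B-score derived from integrated fluorescence ratio over the kinetic read; more negative B-score means stronger inhibition of depolarization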
TRPC6 activator – activators of mouse TRPC6 channel; HEK293-TRPC6 membrane potential dye fluorescence; stronger effect = higher value; Q61143; B-score at 10 µM; AID 2550; 310,000 tested, 0.13% active;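 active means B-score of the integrated fluorescence ratio above library mean plus 3 SD, and starting fluorescence ratio within library mean plus 5 SD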;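 further: higher score means more depolarization so channel activation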
TRPC4 potent – TRPC4 (mouse) allosteric potentiation; Q9QUQ5; HEK293 TRPC4beta/mu-opioid, DAMGO EC20, Fluo-4 Ca2+ flux; stronger effect = higher value; B-score at 10 µM; 310,000 tested, 0.42% active; AID 2227;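 active means B-score of calcium response area above 5 SD of library B-scores, with initial fluorescence ratio within 5 SD of library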
A number is an active result; – = inactive; · = no result shown. This is a sample that favours compounds with a hit; in the whole collection about 2.3% have one here.

SMILES	TRPC4 act	TRPC4 inh	TRPC6 inhibitor	TRPC6 activator	TRPC4 potent
C[n+]1c2n(c3ccccc31)N=C(c1ccc(-c3ccccc3)cc1)CS2	–	–	–	–	–
C=CC#CC[N+]1(CC#Cc2ccccc2)CCOCC1	–	–	–	–	–
O=C(N/N=C/C=C/c1ccc2c(c1)OCO2)C(O)c1ccccc1 (stereo not given)	–	–	–	–	–
CCC(C)N(C(=O)COC(=O)COc1c(C)cc(C)cc1C)C1CCS(=O)(=O)C1 (stereo not given)	–	–	–	–	–
CCn1c(=O)cc(OCC(=O)N2CCN(c3cccc(C(F)(F)F)c3)CC2)c2ccccc21	–	–	–	–	11
COc1ccc(CN2CCN(CC(O)Cn3c4ccccc4c4ccccc43)CC2)cc1 (stereo not given)	79	–	–	–	–
CCOc1ccc(NC(=S)NN(C)C(=S)Nc2ccc(OCC)cc2)cc1	–	–	–	–	–
CC1CCCCC1NC(=O)C1CCCN(S(=O)(=O)c2ccc(-n3cnnn3)cc2)C1 (stereo not given)	–	–	–	–	–
CCN(CC(=O)Nc1ccccc1C(F)(F)F)C(=O)c1oc2ccc(OC)cc2c1C	–	–	–	–	–
CCc1ccc(NC(=O)C2CCN(S(=O)(=O)c3cnc[nH]3)CC2)cc1	–	–	–	–	–
O=C(c1cccc(NS(=O)(=O)c2ccc(F)c(F)c2)c1)N1CCN(Cc2ccccc2)CC1	81	–	–	–	–
CCN(Cc1ccccc1)C(=O)CCS(=O)(=O)c1ccc2c(c1)n(C)c(=O)c(=O)n2C	–	–	–	–	–
COc1ccc(C2NCCc3c2[nH]c2ccccc32)cc1CN1CCc2cc(OC)c(OC)cc2C1C (stereo not given)	47	-8	–	–	–
C=CCSc1nnc2n(-c3ccccc3OC)c(=O)c3c4c(sc3n12)CCC4	–	-6	–	–	–
Nc1ccc2nc[nH]c2c1	–	–	–	–	–
COc1ccc(CN=Cc2[nH]c3ccc(Br)c(Cl)c3c2O)cc1	–	–	–	16	–
COc1cc(OC)c(NC(=O)Cn2cnc3sc(C)c(S(=O)(=O)N4CCOCC4)c3c2=O)cc1Cl	–	–	–	–	–
COc1ccc(-c2csc(NC(=O)Cc3cccc4ccccc34)c2C(=O)O)cc1	–	-7	–	–	–
CC(C)Cc1csc(NC(=O)c2ccc(Cl)cc2)c1C(=O)O	48	–	–	–	–
CCc1cc(OCCN(C)C)ccc1Cl	100	–	–	–	26
N=C(N)SCc1cn(-c2ccccc2)nc1-c1ccc(Br)cc1	71	–	–	–	–
CCN(CC)S(=O)(=O)c1ccc(NC(=O)C(C)N(c2ccc(OC)cc2)S(C)(=O)=O)cc1 (stereo not given)	–	–	–	–	–
CN(C)/C=C1\C(=O)N(c2ccc([N+](=O)[O-])cc2)N=C1c1ccccc1	47	-6	–	–	–
CCOC(=O)Cc1c(C)nc(SC)[nH]c1=O	–	–	–	–	–
CC(C)(C)C(=O)NC(=S)NNC(=O)c1sc2ccccc2c1Cl	256	–	–	–	–
SMILES	TRPC4 act	TRPC4 inh	TRPC6 inhibitor	TRPC6 activator	TRPC4 potent
O=C(Nc1ccc(F)cc1)c1ccccc1S(=O)(=O)c1ccccc1[N+](=O)[O-]	–	–	–	–	–
CC(C)CC(NS(=O)(=O)OCC(Cl)(Cl)Cl)c1ccccc1 (stereo not given)	–	·	–	–	–
COc1ccc(C(CNC(=O)Cc2cccs2)N(C)C)cc1 (stereo not given)	99	–	–	–	–
COc1cc(C(C)=O)ccc1OCC(O)Cn1nc(C)c(Br)c1C (stereo not given)	–	–	–	–	–
Cc1c(N)c(C(C)(C)C)cc(C(C)(C)C)c1[N+](=O)[O-]	–	-6	–	–	–
O=C(CCc1ccc(Oc2cc([N+](=O)[O-])cc([N+](=O)[O-])c2)cc1)N1CCCCCC1	75	-6	–	–	–
CCOC(=O)C1(CC2CCCCO2)CCN(Cc2cc(F)ccc2-n2cccn2)CC1 (stereo not given)	91	–	–	–	–
COc1ccc2nc3cc(Cl)ccc3c(Nc3cc(CN4CCCC4)c(O)c(CN4CCCC4)c3)c2n1	–	–	-6.6	–	–
COc1ccc(C(=O)CN2C(=O)NC3(CCCCCC3)C2=O)cc1	–	–	–	–	–
Cc1ccc(S(=O)(=O)/N=C2\C=C(Nc3cccc(C(=O)O)c3)C(=O)c3ccccc32)cc1	–	–	–	–	–
Cc1ccc2ccccc2[n+]1CCCS(=O)(=O)[O-]	–	–	–	–	–
CCOC(=O)C(=O)Nc1ccccc1C(=O)NCc1ccccc1	–	–	–	–	–
